# PRMT1 inh: blocks human protein arginine methyltransferase 1 | Q99873 | recombinant PRMT1, activity-based probe fluorescence polarization | inhibition, % at 2.79 µM | 370,000 tested, 1.3% active | AID 652257;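 active means inhibition above about 21% made by adding two undisclosed values, limit read from the data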
# Target sequence (Q99873 whole entry, looked up): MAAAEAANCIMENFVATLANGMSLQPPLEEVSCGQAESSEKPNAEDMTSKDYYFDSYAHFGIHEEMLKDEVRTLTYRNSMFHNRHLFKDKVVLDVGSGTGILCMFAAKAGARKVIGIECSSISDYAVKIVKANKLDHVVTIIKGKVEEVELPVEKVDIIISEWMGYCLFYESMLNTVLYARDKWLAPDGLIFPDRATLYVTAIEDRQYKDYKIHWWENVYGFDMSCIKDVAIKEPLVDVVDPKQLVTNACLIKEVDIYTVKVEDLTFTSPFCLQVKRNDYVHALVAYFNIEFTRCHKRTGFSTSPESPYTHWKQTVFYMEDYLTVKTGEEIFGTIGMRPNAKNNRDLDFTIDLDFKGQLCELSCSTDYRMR
# SIAE inh: blocks human sialic acid acetylesterase; Q9HAT2; 370,000 tested, 0.69% active; inhibition, % at 9.66 µM; SIAE FP-Rh probe binding, fluorescence polarization;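 active means inhibition above a cutoff: mean of compounds within the control limits plus 3 SD of those, cut at about 17% in these data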;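 further: 0% = plate median of compound wells and 100% = probe without SIAE protein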
# TCR-CD3 inh: inhibitors of human TCR-CD3 interaction | 360,000 tested, 0.37% active | TAMRA-labeled TCR probe fluorescence, biochemical | inhibition, % at 9.4 µM; in the data active means inhibition above about 19%;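 further: recombinant mutant TCR 2C K166C tagged with TAMRA read by polarization; 0% = receptor in buffer alone and 100% = receptor with positive control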
# PAD4 inh: inhibitors of human PAD4 | Q9UM07 | recombinant PAD4, RCA probe fluorescence polarization | inhibition, % at 6.36 µM | 330,000 tested, 0.41% active | AID 485272;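 active means percent inhibition above a cutoff equal to the mean of all tested compounds plus 3 SD, cut at about 15% in these data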;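 further: 0% = PAD4 with RCA probe and DMSO and 100% = probe without PAD4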
# HTRA1 inh: inhibitors of human serine peptidase HTRA1; Q92743; recombinant HTRA1, FP-rhodamine activity-based probe, fluorescence polarization; inhibition, % at 5.96 µM; 340,000 tested, 0.5% active; AID 504803; in the data active means inhibition above about 36%;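 further: 0% = enzyme with DMSO and 100% = wells lacking enzyme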
# mABHD4 FP: inhibits mouse alpha/beta hydrolase domain 4; 370,000 tested, 0.54% active; purified mABHD4, FP-Rh probe fluorescence polarization; Q8VD66; inhibition, % at 8.92 µM;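 active means inhibition exceeding the mean over every tested compound plus 3 SD, cut at about 30% in these data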;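 further: 0% = plate median of compound wells and 100% = S159A mutant with DMSO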
#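 Assay system: wild-type mouse ABHD4 protein; compound: single nominal dose of 8.92 µM, 0.89% DMSO final; schedule: 45 min + 60 min at 25 °C; measured by: FP readout, ex 525 nm / em 598 nm; evaluation: % inhibition of FP-Rh probe binding versus controls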
# PRMT1 confirm: confirmation of human PRMT1 inhibitors; shares compounds with PRMT1 inh; recombinant His-PRMT1, activity-based probe fluorescence polarization; inhibition, % at 2.79 µM; 3,300 tested, 42% active; AID 687036;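 active means mean inhibition across replicates above the hit cutoff derived for the earlier primary screen, cut at about 22% in these data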
# Active calls of the source: *; nt = no result shown. A selection: hits, their analogues and other compounds. The true share with any hit is near 2.9%.
SMILES,PRMT1 inh,SIAE inh,TCR-CD3 inh,PAD4 inh,HTRA1 inh,mABHD4 FP,PRMT1 confirm
Cc1ccc2c(c1)C(=O)CCCCC(=O)N2,11,3,-4,0,-2,-6,nt
Cc1ccnc(N=O)c1,45*,7,1,-6,7,12,55*
Cc1ccc2c(nc3s/c(=C\c4ccc(-c5ccccc5C(=O)O)o4)c(=O)n32)c1C,29*,5,-2,-3,-5,9,3
Cc1cc(C)c2c(=O)n(CC(=O)Nc3ccc(Br)c(C)c3)sc2n1,93*,1,5,-2,-5,4,97*
CCOc1ccc(-n2c(SCC(=O)Nc3ccc(S(=O)(=O)Nc4cc(C)nc(C)n4)cc3)nnc2-c2ccco2)cc1,-4,-4,nt,nt,nt,-11,nt
O=C(NC1CCC1)c1ccc(C#CC2CC2)c[n+]1[O-],-2,10,nt,nt,nt,-5,nt
Clc1cccc(Cc2c(-c3ccco3)nc3c4ccccc4ccn23)c1,25*,-13,0,nt,nt,3,9
CCOc1ccc(N2C(=O)CC(N3CCC(O)(c4ccc(Br)cc4)CC3)C2=O)cc1 (centres undefined),56*,3,-1,-5,1,-1,-1
COc1ccc(-n2c(Cc3cccs3)nnc2SCC(=O)Nc2cccc3ccccc23)cc1,-4,-6,nt,nt,nt,-11,nt
C=CCn1c2ccccc2c2n[nH]c(=S)nc21,30*,3,-4,nt,-3,-6,5
COC(=O)C1CN(CCc2ccccc2)CCS(=O)(=O)N1Cc1ccccc1 (centres undefined),0,3,nt,nt,nt,3,nt
Cc1cc2c(=O)n(Cc3ccco3)c(SCC(=O)NCc3ccco3)nc2s1,58*,-2,-7,-3,-4,0,18
CC(CC(=O)Nc1ccc(Cl)c(S(=O)(=O)N2CCOCC2)c1)c1ccccc1 (centres undefined),1,-3,5,nt,-6,-1,nt
CCCCNc1c(-c2ccc(OC)c(SC(C)CC)c2)nc2ccc(Cl)cn12 (centres undefined),3,-3,-2,-2,1,8,nt
CCN1CCN(C(=S)c2ccc(Cl)cc2)CC1,85*,8,-1,-3,-1,0,90*
S=C(Nc1ccccn1)c1ccccn1,32*,0,-5,0,-1,4,8
O=C1N(Cc2ccccc2)CC2(Br)COCOC12O (centres undefined),90*,4,4,nt,-1,8,91*
Cc1nc(N)sc1-c1csc(Nc2ccccc2)n1,19,6,-1,-13,19,6,nt
CCn1c2ccccc2c2cc(/C=N/n3c(C)nnc3C)ccc21,2,0,-1,1,-18,-6,nt
O=C(Nc1ccccc1)Nc1cccc2ccccc12,2,5,1,-7,-10,0,nt
COC(=O)[C@]12C[C@H](CC(=O)NCCCN3CCCC3=O)C(=O)N(Cc3ccco3)C1=C[C@H](C(C)C)O[C@@H]2C1CC1,-4,4,nt,nt,nt,1,nt
COc1cccc(C(=O)NC2C(=O)N3C(C(=O)O)=C(COC(C)=O)CSC23)c1 (centres undefined),29*,5,3,3,3,12,34*
Cc1ccc(C=Nn2c(-c3n[nH]c4c3CCC4)n[nH]c2=S)o1,13,4,nt,nt,nt,0,nt
[N-]=C=C1C(=S)NC(=O)[C@H]([n+]2ccccc2)[C@H]1c1ccc(Cl)cc1,25*,2,-1,-2,3,11,32*
O=C(N/N=C/c1ccccc1)c1ccc2c(c1)OCO2,2,0,-1,0,-8,1,nt
SMILES,PRMT1 inh,SIAE inh,TCR-CD3 inh,PAD4 inh,HTRA1 inh,mABHD4 FP,PRMT1 confirm
CN1CC=C(c2ccc(C(F)(F)F)cc2)N(c2ccc(Br)cc2)C1=O,-3,-3,nt,nt,nt,-4,nt
CC[C@H](C(=O)Nc1ccccc1N1CCCC1)c1ccccc1,-3,-1,nt,nt,nt,-9,nt
CCCCC(CC)CO (centres undefined),-1,2,14,-2,1,-1,nt
Cc1cc(C)cc(N2C(=O)CC(Sc3nnnn3-c3ccccc3)C2=O)c1 (centres undefined),56*,-2,0,-2,-5,3,55*
COc1cc(/C=C2\C(=O)NN(c3ccccc3)C2=O)ccc1OCC(N)=O,6,7,5,3,nt,6,nt
CC(C)C(=O)N1CCC(Oc2cccnc2)CC1,1,4,nt,nt,nt,4,nt
O=C(NNc1nc(-c2ccccc2)cs1)c1ccco1,42*,10,1,-5,6,1,-1
Cc1ccc(C2C(C(=O)c3cccs3)=C(O)C(=O)N2c2nnc(C)s2)cc1 (centres undefined),69*,-3,-3,-14,-5,-12,36*
O=C1CCCN1CCC1CCN(C2CC(=O)N(c3ccc(Cl)cc3)C2=O)CC1 (centres undefined),50*,-4,0,-6,-6,3,9
C[n+]1c2n(c3ccccc31)N=C(c1ccccc1)CS2,48*,4,-2,13,1,1,8
CC1(C)Cc2[nH]c(=S)c(C#N)cc2CO1,41*,6,7,4,2,-2,24*
CC(=O)N(C)/C=C1\Sc2ccccc2C1=O,78*,-20,-6,-2,2,-20,17
CCOC(=O)C1CCN(C(=O)C(Cc2ccc3c(c2)OCO3)NC(C)=O)CC1 (centres undefined),-1,4,nt,nt,nt,3,nt
CCc1c(O)nc(SCC(=O)Nc2ccccc2C)n(-c2ccc(C)cc2)c1=O,30*,7,1,-2,-7,5,13
C=CCN1C(=O)[C@H](CC(=O)NCC23CC4CC(CC(C4)C2)C3)[C@@]2(C(=O)OCC)CCCC=C12,1,-1,nt,nt,nt,-2,nt
CCOc1ccccc1C(=O)Nc1ccc(C(=O)NCC2COc3ccccc3O2)cc1 (centres undefined),2,2,nt,nt,nt,0,nt
O=C(O)CCS(=O)(=O)c1cc(Br)cc2c1N(C(=O)C1CC1)CC2,-8,-2,2,0,2,7,nt
CCOC(=O)c1ccc(N2C(=O)c3n[nH]c(C)c3C2c2ccco2)cc1 (centres undefined),-3,3,7,-1,-14,-9,nt

# Screening results from PubChem.
